In article PMC4659352 (Molecular cancer therapeutics, 2014):
*1 amine or outer side, *2 acyl side, *3 side chain or, on linkers, in order; H or OH if unused. Where a SMILES comes first, the peptide text is derived from it. [ ]: non-standard residue; d: D form. γGlu = O=C(O)[C@H](CCC(=O)[*:2])N[*:1]

Assays:
CWR22Rv1 xenografts = experiment: CWR22Rv1 subcutaneous xenograft therapy study; assay type: in vivo, mouse; conditions: 7 mg/kg tail vein at days 0, 3, 6, 9
LNCaP xenografts = experiment: LNCaP subcutaneous xenograft therapy study; assay type: in vivo, mouse
[1] = tested on: primary and metastatic tumor models; conditions: intratumoral or systemic injection; ref [22], [23]; cited from earlier work
healthy nude mice = experiment: Toxicity study in healthy nude mice; assay type: in vivo, mouse
PC3 = experiment: MTT cell viability assay, PC3; assay type: cell-based, human; conditions: PSMA-null PC3, standard culture conditions with 10% fetal bovine serum, 72 hours
Outline: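 PC3 cells (about 3,000 per well) were kept in RPMI-1640 with 10% FBS, 1% pen/strep and 2 mmol/L L-glutamine at 37°C and 5% CO2. They were exposed to a concentration range of test compound for 72 hours. Viability was read by MTT, and IC50 was calculated.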

PSMA = PSMA (Homo sapiens, UniProt Q04609); experiment: Protease digestion with purified recombinant PSMA monitored by MALDI-TOF; assay type: biochemical
[2] = Solubility of the propeptides at dosing; assay type: physicochemical; conditions: dissolved in DMSO and diluted in sterile PBS, 5% v/v DMSO
PC3 xenografts = conditions: PC3 (PSA-, PSMA-) xenograft, 7 mg/kg tail vein at days 0, 3, 6, 9
human red blood cells = experiment: Hemolysis assay with washed human red blood cells; assay type: cell-based; conditions: 1 µmol/L peptide, 2% v/v human RBC, 1 hour, 37°C
Outline: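 Test compound was dissolved in DMSO and diluted in 1× PBS to 100, 10 and 1 µmol/L. It was incubated with washed human RBCs (2% v/v) for 1 hour at 37°C. RBCs in PBS alone served as zero lysis and 1% Triton X-100 as 100% lysis. Cells were pelleted and supernatant absorbance read at 540 nm, in triplicate.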

PSA = PSA substrate sequence used in PSA1 and PSA2; ref [27]; cited from earlier work
[3] = 7 mg/kg tail vein at days 0, 3, 6, 9

Sequence of PSMA (Q04609 whole entry): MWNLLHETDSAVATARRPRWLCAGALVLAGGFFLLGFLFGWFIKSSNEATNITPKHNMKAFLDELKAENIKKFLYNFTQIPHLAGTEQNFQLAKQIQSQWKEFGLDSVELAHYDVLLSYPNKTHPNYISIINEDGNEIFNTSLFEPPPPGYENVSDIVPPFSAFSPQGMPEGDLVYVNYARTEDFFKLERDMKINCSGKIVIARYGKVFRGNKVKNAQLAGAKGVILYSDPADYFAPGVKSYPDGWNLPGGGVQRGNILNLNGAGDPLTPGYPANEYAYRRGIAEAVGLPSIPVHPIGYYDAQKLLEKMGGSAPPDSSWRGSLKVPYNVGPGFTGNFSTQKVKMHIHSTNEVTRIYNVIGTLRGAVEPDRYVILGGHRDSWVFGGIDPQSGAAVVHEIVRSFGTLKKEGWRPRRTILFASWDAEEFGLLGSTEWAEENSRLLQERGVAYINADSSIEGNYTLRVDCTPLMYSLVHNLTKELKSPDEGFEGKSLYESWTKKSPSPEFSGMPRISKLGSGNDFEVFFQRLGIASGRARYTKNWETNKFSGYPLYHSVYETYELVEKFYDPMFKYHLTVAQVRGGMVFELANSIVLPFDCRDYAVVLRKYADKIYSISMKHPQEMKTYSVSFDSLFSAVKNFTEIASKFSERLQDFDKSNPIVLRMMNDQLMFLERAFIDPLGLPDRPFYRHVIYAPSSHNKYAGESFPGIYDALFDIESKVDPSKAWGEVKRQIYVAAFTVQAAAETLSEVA

Compound: CC(C)C[C@H](NC(=O)[C@H](CC(C)C)NC(=O)[C@@H](CCCCN)NC(=O)[C@H](CC(C)C)NC(=O)[C@H](CC(C)C)NC(=O)[C@H](CCCCN)NC(=O)[C@@H](CCCCN)NC(=O)[C@@H](CC(C)C)NC(=O)[C@H](CC(C)C)NC(=O)[C@@H](CCCCN)NC(=O)[C@H](CCCCN)NC(=O)[C@H](CC(C)C)NC(=O)[C@@H](CC(C)C)NC(=O)[C@H](CCCCN)NC(=O)[C@@H](N)CC(C)C)C(N)=O [KLL, reference compound] (H-LK[dL]LK[dK]L[dL][dK]KLL[dK]LL-NH2)
- tumor volume by day 28 relative to the γE-KLL arm (CWR22Rv1 xenografts): double the volume of the γE-KLL–treated arm
- tumor growth compared with the saline control at day 9 (LNCaP xenografts; [3]): Inhibition of tumor growth
- effect on tumor growth [1]: inhibit the growth of primary and metastatic tumor models

Compound: CC(C)C[C@H](NC(=O)[C@H](CC(C)C)NC(=O)[C@@H](CCCCN)NC(=O)[C@H](CC(C)C)NC(=O)[C@H](CC(C)C)NC(=O)[C@H](CCCCN)NC(=O)[C@@H](CCCCN)NC(=O)[C@@H](CC(C)C)NC(=O)[C@H](CC(C)C)NC(=O)[C@@H](CCCCN)NC(=O)[C@H](CCCCN)NC(=O)[C@H](CC(C)C)NC(=O)[C@@H](CC(C)C)NC(=O)[C@H](CCCCN)NC(=O)[C@@H](N)CC(C)C)C(=O)N[C@@H](CCC(=O)N[C@@H](CCC(=O)N[C@@H](CCC(=O)N[C@@H](CCC(=O)N[C@@H](CCC(=O)N[C@@H](CCC(=O)N[C@@H](CCC(=O)O)C(=O)O)C(=O)O)C(=O)O)C(=O)O)C(=O)O)C(=O)O)C(=O)O [γE-KLL] (H-LK[dL]LK[dK]L[dL][dK]KLL[dK]LL[γGlu][γGlu][γGlu][γGlu][γGlu][γGlu]E-OH; N-terminus assumed)
- toxicity in healthy nude mice (healthy nude mice): nontoxic
- toxicity in PC3 (PC3): no toxicity
- cleavage of the γ-linked glutamic acid inhibitory domain by PSMA (PSMA; 50 µg peptide, 5 µg PSMA, 4 hours, 37°C, pH 7.8, MALDI-TOF): Cleavage of γ-linked glutamic acid residues from the peptide sequence by PSMA was detected
- degradation by PSMA in the presence of EDTA (PSMA; PSMA with EDTA in the buffer, MALDI-TOF): no degradation
- Treated tumor/Control tumor (T/C) ratio at day 28 (CWR22Rv1 xenografts): 0.3
- Treated tumor/Control tumor (T/C) ratio at day 28 (LNCaP xenografts; [3]): 0.3
- tumor growth compared with the saline control at day 9 (LNCaP xenografts; [3]): Inhibition of tumor growth
- tumor volume at day 28 (LNCaP xenografts; 7 mg/kg tail vein at days 0, 3, 6, 9, n = 10 mice): 220.3 ± 44.6 mm^3
- dose above which solubility issues became apparent [2]: above 10 mg/kg
- therapeutic effect in PC3 tumors (PC3 xenografts): No therapeutic effect

Compound: H-DDDDDDDLKLLKKLLKKLLKLL-NH2 [D7-KLL-NH2]
- hemolysis at 1 µmol/L (human red blood cells): little hemolytic activity

Compound: H-LKLLKKLLKKLLKLLDDDDDDD-OH [KLL-D7-OH]
- hemolysis at 1 µmol/L (human red blood cells): minimal hemolysis

Compound: SSKLQ [SSLQ, serine–serine–lysine–leucine–glutamine]
- kcat/km (PSA): 23.6 s^−1 (mol/L)^−1
